Measurements reported in ChEMBL document CHEMBL1133513, “Synthesis and biological activity of novel 5-fluoro-2'-deoxyuridine phosphoramidate prodrugs” (J Med Chem, 2000).

Assays:
Assay type in all cases: functional, cell-based
[1] = tested on: L1210; experiment: Growth inhibition in L1210 mouse Leukemia cells for a treatment time of 48 hr; conditions: L1210, 48 h
In short: (§1)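 L1210 cells in exponential growth, 3–6 × 10^4/mL in Fischer's medium with 10% horse serum, 1% glutamine, 1% antibiotic–antimycotic. Drug added from ethanol dilutions (50 μL per 10 mL), exposure 2, 8, 24 or 48 h. Cells then spun down, resuspended in drug-free medium, counted 48 h after treatment start. IC50 read from percent-of-control count versus concentration plots.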

[2] = tested on: L1210; experiment: Growth inhibition in L1210 mouse Leukemia cells for a treatment time of 8 hr; conditions: L1210, 8 h; in short: as §1
[3] = tested on: L1210; experiment: Growth inhibition in L1210 mouse Leukemia cells for a treatment time of 24 hr; conditions: L1210, 24 h; in short: as §1
[4] = tested on: L1210; experiment: Growth inhibition in L1210 mouse Leukemia cells for a treatment time of 2 hr; conditions: L1210, 2 h; in short: as §1

| SMILES | IC50 [1] [µM] | IC50 [2] [µM] | IC50 [3] [µM] | IC50 [4] [µM] |
| --- | --- | --- | --- | --- |
| O=c1[nH]cc(F)c(=O)[nH]1 [FLUOROURACIL] | 0.125 |  |  |  |
| CN(CCBr)P(=O)(NCC1OC(n2cc(F)c(=O)[nH]c2=O)CC1O)OCc1ccc([N+](=O)[O-])o1 (stereo not given) | 0.034 | 0.504 | 0.108 | 1.1 |
